Experimental data published in ChEMBL document CHEMBL2384935, “Role of Amphiphilicity in the Design of Synthetic Mimics of Antimicrobial Peptides with Gram-negative Activity” (ACS Med Chem Lett, 2013).
≈ marks a conversion by molar mass, not a printed value.

Legend:
[1] = Hemolytic activity in human RBC assessed as hemoglobin release after 1 hr; type: ADME, cell-based, Erythrocyte; details: human red blood cells
How it was run: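 Human red blood cells were exposed to the compounds. The value is the HC50, the concentration that produces 50% hemolysis of the RBCs.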

Staphylococcus aureus = experiment: Antibacterial activity against Staphylococcus aureus ATCC 27660 assessed as growth inhibition after 18 hrs by CLSI microbroth dilution assay; type: functional; details: ATCC 27660, 18 h
Escherichia coli = experiment: Antibacterial activity against Escherichia coli ATCC 25922 assessed as growth inhibition after 18 hrs by CLSI microbroth dilution assay; type: functional; details: ATCC 25922, 18 h

Compound	MIC (Staphylococcus aureus) [µg/mL]	MIC (Escherichia coli) [µg/mL]	HC50 at 1 h [1] [µg/mL]
NCCCOc1cc(OCCCN)cc(-c2cc(NC(=O)c3ccc4ccccc4c3)cc(-c3cc(OCCCN)cc(OCCCN)c3)c2)c1	6.25 (≈ 9.03 µM)	> 50	422
NCCCOc1cc(OCCCN)cc(-c2cc(-c3ccccc3)cc(-c3cc(OCCCN)cc(OCCCN)c3)c2)c1	12.5 (≈ 20.9 µM)	3.13 (≈ 5.23 µM)	537
Cc1ccc(-c2cc(-c3cc(OCCCN)cc(OCCCN)c3)cc(-c3cc(OCCCN)cc(OCCCN)c3)c2)cc1	0.78 (≈ 1.27 µM)	3.13 (≈ 5.11 µM)	279
NCCCOc1cc(OCCCN)cc(-c2cc(-c3cc(OCCCN)cc(OCCCN)c3)cc(-c3cc4ccccc4[nH]3)c2)c1	1.56 (≈ 2.45 µM)	6.25 (≈ 9.8 µM)	634
Ac-GIGKFLKKAKKFGKAFVKILKK-NH2	8	16	120

The remaining compounds from weak to strong by MIC (Staphylococcus aureus), led by results:

MIC (Staphylococcus aureus) [µg/mL]	MIC (Escherichia coli) [µg/mL]	Compound	HC50 at 1 h [1] [µg/mL]
50 (≈ 77.9 µM)	> 50	NCCCOc1cc(OCCCN)cc(-c2cc(NC(=O)c3ccccc3)cc(-c3cc(OCCCN)cc(OCCCN)c3)c2)c1	> 1000
12.5 (≈ 18 µM)	> 50	NCCCOc1cc(OCCCN)cc(-c2cc(NC(=O)Cc3c[nH]c4ccccc34)cc(-c3cc(OCCCN)cc(OCCCN)c3)c2)c1	519
1.56 (≈ 2.17 µM)	25 (≈ 34.8 µM)	NCCCOc1cc(OCCCN)cc(-c2cc(NC(=O)c3ccc(-c4ccccc4)cc3)cc(-c3cc(OCCCN)cc(OCCCN)c3)c2)c1	113
1.56 (≈ 2.38 µM)	3.13 (≈ 4.78 µM)	CC(C)(C)c1ccc(-c2cc(-c3cc(OCCCN)cc(OCCCN)c3)cc(-c3cc(OCCCN)cc(OCCCN)c3)c2)cc1	41
1.56 (≈ 2.12 µM)	6.25 (≈ 8.51 µM)	NCCCOc1cc(OCCCN)cc(-c2cc(-c3cc(OCCCN)cc(OCCCN)c3)cc(-c3cc(C(F)(F)F)cc(C(F)(F)F)c3)c2)c1	34
